Test results reported in ChEMBL document CHEMBL1764999, “In vitro characterization of human peptide transporter hPEPT1 interactions and passive permeation studies of short cationic antimicrobial peptides” (J Med Chem, 2011).
Converted amounts (≈) assume the structure as drawn. Square brackets hold non-standard residues; d marks the D form. Peptide text beside a SMILES is read from it. * marks the point of attachment. Phe(4-guanidino) = N=C(N)Nc1ccc(C[C@H](N)C(=O)O)cc1; Bip = N[C@@H](Cc1ccc(-c2ccccc2)cc1)C(=O)O; Dip = N[C@H](C(=O)O)C(c1ccccc1)c1ccccc1; NHBn = c1ccc(CN*)cc1

Assays:
[1] = Apparent permeability of the compound by PAMPA; format: ADME
Escherichia coli = test: Antibacterial activity against Escherichia coli by micro dilution method; format: functional
Staphylococcus aureus [2] = test: Antibacterial activity against Staphylococcus aureus by micro dilution method; format: functional
Staphylococcus aureus [3] = test: Antibacterial activity against methicillin-resistant Staphylococcus aureus by micro dilution method; format: functional
[4] = molecular target: T1, Solute carrier family 15 member 1 (Homo sapiens, UniProt P46059); test: Inhibition of human PEPT1 expressed in Xenopus laevis oocytes assessed as inhibition of glycylsarcosine-induced transport-associated current at -60 mV membrane potential by two-electrode voltage clamp method; format: cell-based, Oocyte
T1 sequence (P46059 whole entry): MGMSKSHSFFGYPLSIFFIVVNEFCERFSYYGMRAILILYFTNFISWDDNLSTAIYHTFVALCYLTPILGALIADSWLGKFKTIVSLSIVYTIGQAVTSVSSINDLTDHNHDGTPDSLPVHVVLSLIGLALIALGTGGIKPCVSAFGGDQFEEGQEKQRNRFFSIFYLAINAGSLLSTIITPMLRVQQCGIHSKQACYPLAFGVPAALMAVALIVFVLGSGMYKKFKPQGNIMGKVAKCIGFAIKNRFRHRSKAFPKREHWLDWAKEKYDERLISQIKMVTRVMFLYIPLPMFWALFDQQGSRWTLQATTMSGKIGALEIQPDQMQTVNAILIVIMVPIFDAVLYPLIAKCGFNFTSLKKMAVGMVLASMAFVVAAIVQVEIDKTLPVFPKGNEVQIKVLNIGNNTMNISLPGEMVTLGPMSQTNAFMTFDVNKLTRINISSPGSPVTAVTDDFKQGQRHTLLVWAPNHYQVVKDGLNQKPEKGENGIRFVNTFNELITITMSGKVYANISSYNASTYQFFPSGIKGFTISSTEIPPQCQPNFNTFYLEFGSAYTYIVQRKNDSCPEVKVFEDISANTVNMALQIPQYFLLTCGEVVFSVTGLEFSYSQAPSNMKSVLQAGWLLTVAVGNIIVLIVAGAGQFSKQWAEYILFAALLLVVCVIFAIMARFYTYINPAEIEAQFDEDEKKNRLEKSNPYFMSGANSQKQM
Summary of the method: (§1)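 The hPEPT1 cRNA-injected oocytes were clamped at -60 mV in Barth's solution with HEPES replaced by MES (pH 6.5), at room temperature. Currents from 1 mM Gly-Sar were recorded with and without test peptide (0.25-1.0 mM) at steady state. Flux used a 3.80 mm² surface. Inhibition is residual current as % of the Gly-Sar current. IC50 was fitted from mean inhibitions by Michaelis-Menten.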

[5] = molecular target: T2, Solute carrier family 15 member 1 (Homo sapiens) (UniProt P46059); test: Inhibition of human PEPT1 expressed in Xenopus laevis oocytes assessed as effect on glycylsarcosine-induced transport-associated flux rate current at 0.25 to 1 mM at -60 mV membrane potential by two-electrode voltage clamp method; format: cell-based; conditions: Oocyte; summary of the method: as §1
T2 sequence (whole entry): T1 sequence (P46059 whole entry)

[6] = molecular target: T2, Solute carrier family 15 member 1 (Homo sapiens); test: Inhibition of human PEPT1 expressed in Xenopus laevis oocytes assessed as Inhibition of glycylsarcosine-induced transport-associated current at 0.25 to 1 mM at -60 mV membrane potential by two-electrode voltage clamp method; format: cell-based; conditions: Oocyte; summary of the method: as §1
[7] = molecular target: T2, Solute carrier family 15 member 1 (Homo sapiens); test: Activity of human PEPT1 expressed in Xenopus laevis oocytes assessed as induction of transport-associated flux rate current at 1 mM at -60 mV membrane potential by two-electrode voltage clamp method; format: cell-based; conditions: Oocyte
Summary of the method: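 Oocytes were collagenase-treated (2.5 mg/mL, 70 min) and injected with ~25 ng hPEPT1 cRNA, then held 3-5 days at 17 °C. Superfused at room temperature with MES-buffered Barth's, pH 6.5, clamped at -60 mV. Current is the difference with vs without test peptide, taken 20-30 s after application. Flux in pmol/(s cm²) assumes a 3.80 mm² oocyte surface. Mean of three oocytes.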

Activity [7] | Papp [1] | Compound | Papp ([1]; read-out: Papp) | MIC (Escherichia coli) | MIC (Staphylococcus aureus [2]) | MIC (Staphylococcus aureus [3]) | IC50 [4] | Activity [5] | inhibition [6]
– | – | CC(C)(C)c1cc(C(C)(C)C)c2[nH]c(C(C)(C)C)c(C[C@H](N)C(=O)N[C@@H](CCCNC(=N)N)C(=O)NCCc3ccccc3)c2c1 | 5.27 ×10⁻⁶ cm/s | 10 µg/mL (≈ 15.8 µM) | 2.5 µg/mL (≈ 3.96 µM) | 2.5 µg/mL (≈ 3.96 µM) | – | – | –
– | – | CC(C)(C)c1cc(C(C)(C)C)c2[nH]c(C(C)(C)C)c(C[C@H](N)C(=O)N[C@@H](CCCNC(=N)N)C(N)=O)c2c1 | 0.43 ×10⁻⁶ cm/s | > 150 µg/mL | 15 µg/mL (≈ 28.4 µM) | 15 µg/mL (≈ 28.4 µM) | 600 µM | 34.8 pmol/(s.cm2) | 20.3%
– | – | CC(C)(C)c1cc(C(C)(C)C)c2[nH]c(C(C)(C)C)c(C[C@H](NC(=O)[C@@H](N)CCCNC(=N)N)C(=O)N[C@@H](CCCNC(=N)N)C(=O)NCc3ccccc3)c2c1 | – | 7.5 µg/mL (≈ 9.69 µM) | 2.5 µg/mL (≈ 3.23 µM) | 2.5 µg/mL (≈ 3.23 µM) | – | – | –
– | – | N=C(N)NCCC[C@H](NC(=O)[C@@H](N)CCCNC(=N)N)C(=O)N[C@@H](Cc1c[nH]c2ccccc12)C(=O)NCc1ccccc1 (H-Arg-Arg-Trp-NHBn) | 0.96 ×10⁻⁶ cm/s | > 150 µg/mL | 75 µg/mL (≈ 124 µM) | 25 µg/mL (≈ 41.3 µM) | – | – | –
– | – | N=C(N)NCCC[C@H](NC(=O)[C@H](Cc1ccccc1)NC(=O)[C@@H](N)CCCNC(=N)N)C(=O)NCc1ccccc1 (H-Arg-Phe-Arg-NHBn) | 2.31 ×10⁻⁶ cm/s | > 150 µg/mL | 150 µg/mL (≈ 265 µM) | 75 µg/mL (≈ 132 µM) | – | – | –
– | – | NC(=O)[C@H](CCCN=C(N)N)NC(=O)[C@H](Cc1c[nH]c2ccccc12)NC(=O)[C@@H](N)CCCN=C(N)N (H-Arg-Trp-Arg-NH2) | 2.37 ×10⁻⁶ cm/s | > 200 µg/mL | > 200 µg/mL | – | 2700 µM | 61.8 pmol/(s.cm2) | 15.1%
– | – | N=C(N)NCCC[C@H](NC(=O)[C@H](Cc1c[nH]c2ccccc12)NC(=O)[C@@H](N)CCCNC(=N)N)C(=O)NCc1ccccc1 (H-Arg-Trp-Arg-NHBn) | 0.77 ×10⁻⁶ cm/s | > 150 µg/mL | 75 µg/mL (≈ 124 µM) | 25 µg/mL (≈ 41.3 µM) | – | 3.8 pmol/(s.cm2) | 87.6%
– | – | N=C(N)NCCC[C@H](N)C(=O)N[C@@H](Cc1c[nH]c2ccccc12)C(=O)N[C@@H](Cc1ccc(NC(=N)N)cc1)C(=O)NCc1ccccc1 (H-Arg-Trp-[Phe(4-guanidino)]-NHBn) | 0.47 ×10⁻⁶ cm/s | > 150 µg/mL | 50 µg/mL (≈ 76.5 µM) | 10 µg/mL (≈ 15.3 µM) | – | – | –
– | – | N=C(N)NCCC[C@H](NC(=O)[C@H](Cc1ccc(-c2ccccc2)cc1)NC(=O)[C@@H](N)CCCNC(=N)N)C(N)=O (H-Arg-[Bip]-Arg-NH2) | 0.01 ×10⁻⁶ cm/s | – | 200 µg/mL (≈ 362 µM) | 50 µg/mL (≈ 90.5 µM) | – | 56.7 pmol/(s.cm2) | -3.3%
– | – | N=C(N)NCCC[C@H](NC(=O)[C@H](Cc1ccc(-c2ccccc2)cc1)NC(=O)[C@@H](N)CCCNC(=N)N)C(=O)NCc1ccccc1 (H-Arg-[Bip]-Arg-NHBn) | 0.01 ×10⁻⁶ cm/s | 100 µg/mL (≈ 156 µM) | 5 µg/mL (≈ 7.78 µM) | 5 µg/mL (≈ 7.78 µM) | – | – | –
– | – | N=C(N)NCCC[C@H](NC(=O)[C@@H](NC(=O)[C@@H](N)CCCNC(=N)N)C(c1ccccc1)c1ccccc1)C(N)=O (H-Arg-[Dip]-Arg-NH2) | 0.83 ×10⁻⁶ cm/s | > 150 µg/mL | 100 µg/mL (≈ 181 µM) | > 150 µg/mL | – | – | –
– | – | N=C(N)NCCC[C@H](NC(=O)[C@@H](NC(=O)[C@@H](N)CCCNC(=N)N)C(c1ccccc1)c1ccccc1)C(=O)NCc1ccccc1 (H-Arg-[Dip]-Arg-NHBn) | 0.42 ×10⁻⁶ cm/s | > 150 µg/mL | 25 µg/mL (≈ 38.9 µM) | 10 µg/mL (≈ 15.6 µM) | – | – | –
– | – | N=C(N)NCCC[C@H](N)C(=O)N[C@@H](Cc1ccc(NC(=N)N)cc1)C(=O)N[C@@H](Cc1c[nH]c2ccccc12)C(=O)NCc1ccccc1 (H-Arg-[Phe(4-guanidino)]-Trp-NHBn) | 0.38 ×10⁻⁶ cm/s | > 150 µg/mL | 50 µg/mL (≈ 76.5 µM) | 15 µg/mL (≈ 22.9 µM) | – | – | –
– | – | NCCCC[C@H](NC(=O)[C@H](Cc1ccc(-c2ccccc2)cc1)NC(=O)[C@@H](N)CCCCN)C(N)=O (H-Lys-[Bip]-Lys-NH2) | 0.06 ×10⁻⁶ cm/s | – | > 200 µg/mL | – | – | – | –
– | – | NCCCC[C@H](NC(=O)[C@H](Cc1ccc(-c2ccccc2)cc1)NC(=O)[C@@H](N)CCCCN)C(=O)NCc1ccccc1 (H-Lys-[Bip]-Lys-NHBn) | 0.26 ×10⁻⁶ cm/s | > 150 µg/mL | 15 µg/mL (≈ 25.6 µM) | 25 µg/mL (≈ 42.6 µM) | – | – | –
1.2% | – | NC(N)=NCCC[C@H](NC(=O)[C@@H](N)Cc1c[nH]c2ccccc12)C(=O)NCc1ccccc1 (H-Trp-Arg-NHBn) | – | – | – | – | – | – | –
43.5% | – | N=C(N)NCCC[C@H](NC(=O)[C@@H](N)Cc1c[nH]c2ccccc12)C(=O)O (H-Trp-Arg-OH) | – | – | – | – | – | – | –
10.7% | – | N=C(N)NCCC[C@H](NC(=O)[C@@H](N)Cc1ccc(-c2ccccc2)cc1)C(=O)O (H-[Bip]-Arg-OH) | – | – | – | – | – | – | –
– | – | COC(=O)[C@H](CCCN=C(N)N)NC(=O)[C@@H](N)Cc1ccc(-c2ccccc2)cc1 (H-[Bip]-Arg-OMe) | 1.06 ×10⁻⁶ cm/s | > 200 µg/mL | 150 µg/mL (≈ 365 µM) | – | – | 57.2 pmol/(s.cm2) | 10.4%
– | – | N=C(N)Nc1ccc(C[C@H](NC(=O)[C@H](Cc2ccc(-c3ccccc3)cc2)NC(=O)[C@@H](N)Cc2ccc(NC(=N)N)cc2)C(=O)NCc2ccccc2)cc1 (H-[Phe(4-guanidino)]-[Bip]-[Phe(4-guanidino)]-NHBn) | 0.9 ×10⁻⁶ cm/s | 75 µg/mL (≈ 102 µM) | < 2.5 µg/mL | 5 µg/mL (≈ 6.77 µM) | – | – | –
– | 0.03 ×10⁻⁶ cm/s | NS(=O)(=O)c1cc2c(cc1Cl)N=CNS2(=O)=O [CHLOROTHIAZIDE] | – | – | – | – | – | – | –
– | – | COCCc1ccc(OCC(O)CNC(C)C)cc1 (stereo not given) [METOPROLOL] | 3.23 ×10⁻⁶ cm/s | – | – | – | – | – | –
– | – | CC(C)(C)NCC(O)c1cc(O)cc(O)c1 (stereo not given) [TERBUTALINE] | 0.4 ×10⁻⁶ cm/s | – | – | – | – | – | –
